Data set [1] is described as follows: Xanthones in tumor tissue. As to conditions: for Share of total xanthones in tumors: tentatively identified; for Tumor at 2 weeks, Free / Tumor at 2 weeks, Conjugates / Tumor at 4 weeks, Free / Tumor at 4 weeks, Conjugates: tumor tissue, diet 901 mg/kg xanthones; for Tumor at 2 weeks, Free / Tumor at 2 weeks, Conjugates: 2 weeks after injection of HT-29 cells; for Tumor at 2 weeks, Conjugates / Tumor at 4 weeks, Conjugates: nd = not detected; for Tumor at 4 weeks, Free / Tumor at 4 weeks, Conjugates: 4 weeks after injection of HT-29 cells. The class given is in vivo, Balb/c nu/nu mice.

A further data set in a line: Xanthones in serum. Type of data set: in vivo, Balb/c nu/nu mice. The conditions noted are these: for Identified in serum by HPLC-MS: mice fed diet with α-MG, not detected by HPLC-DAD.
A short description of a further data set: Xanthones in liver. Type of data set: in vivo, Balb/c nu/nu mice. The conditions noted are these: control- and tumor-bearing mice; tentatively identified.
Data set [2] relates to BcL-2. As to the kind of experiment: BcL-2 content in HT-29 cells by ELISA. Type of data set: cell-based, human. As to conditions: 24 h. An outline of the steps:
(§1)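 HT-29 cells were seeded at 2 × 10⁵ cells/well in 6-well dishes. At 70% confluence, monolayers got basal McCoy's medium without or with test compound (6 and 12 µmol/L) for 24 h at 37°C. Cells were washed twice with ice-cold PBS and pelleted (800 × g, 4°C, 10 min), then lysed in ice-cold lysis buffer. Protein was measured with a commercial ELISA kit. Data are means ± SD versus control, compared by Welch's unpaired t-test.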

The conditions of data set [3]: rats, gastric administration of 20 mg/kg in water containing 2% ethanol plus 2% Tween-80; cited from earlier work.
For data set [4], the system named is β-catenin. As to the kind of experiment: β-catenin content in HT-29 cells by ELISA. Type of data set: cell-based, human. As to conditions: 24 h. A digest of the protocol: as §1
A general note: In an ELISA, binding on a coated surface is turned into a signal by an enzyme label.

For data set [5], the system named is β-catenin. As to the kind of experiment: β-catenin in tumor tissue homogenates by ELISA. The class given is in vivo, Balb/c nu/nu mice. The conditions noted are these: mice fed diet with α-MG; 4 weeks after injection of cells; control diet 19.1 ± 1.9.
The test system of data set [6] is BcL-2. As to the kind of experiment: BcL-2 in tumor tissue homogenates by ELISA. Type of data set: in vivo, Balb/c nu/nu mice. The conditions noted are these: mice fed diet with α-MG; 4 weeks after injection of cells; control diet 17.2 ±0.8.
The conditions of data set [7]: human subjects after mangosteen juice blend containing 94 mg/mL α-MG; cited from earlier work.
The next data set relates to HT-29 cells. As to the kind of experiment: HT-29 colon cell xenograft growth in mice fed diet with α-MG. The conditions noted are these: diet 900 mg α-MG/kg. The class given is in vivo, Balb/c nu/nu mice.
Data set [8] can be described thus: Food intake and body weight of mice fed diet with α-MG. Type of data set: in vivo, Balb/c nu/nu mice. The conditions noted are these: 845 mg/kg α-MG (901 mg total xanthones/kg) in the diet. An outline of the steps: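 Female athymic Balb/c nu/nu mice arrived at 4 weeks of age and were acclimated 4 days on AIN-93G diet. They were randomized (n = 24/group) to γ-irradiated AIN-93G without or with a nominal 900 mg/kg test compound, given ad libitum; actual diet content was determined by extraction. Food intake, appearance/behaviour and body weight were checked after 3 and 7 days. Groups were compared by one-way ANOVA with Dunnett's post-test.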

Where [9] appears, read: 6 µmol/L, preconfluent HT-29 cells.
Where [10] appears, read: 2 weeks after injection of HT-29 cells.
The mark [11] stands for this setting: 4 weeks after injection of HT-29 cells.

Marks after values point to notes of the source that are not given here.

The text below walks through data of publication PMC3886125 (Molecular nutrition & food research, 2012).

For the compound `COc1cc2oc3cc(O)c(OC)c(CC=C(C)C)c3c(=O)c2c(O)c1CC=C(C)C` [β-MG, β-mangostin], the “Share of total xanthones in tumors” value in [1] (2 weeks after injection) turned out to be 41%. Moreover, the “Phase II conjugates as share of tumor β-MG” value in data set [1] (4 weeks) turned out to be 40%. Also, the “Share of total xanthones in tumors” value in [1] (4 weeks after injection) came to 45%. In addition, in data set [1], the “Tumor at 2 weeks, Free” value is given as 1.54 ± 0.16 ^b) µg/g; the “Tumor at 2 weeks, Conjugates” value was “not detected”; the “Tumor at 4 weeks, Free” value is 2.68 ± 0.17 ^a) µg/g; the “Tumor at 4 weeks, Conjugates” value is 1.83 ± 0.17 ^b) µg/g. Also, the “Identified in serum by HPLC-MS” value in “Xanthones in serum” is listed as “Low concentrations”. For the same compound, the “Share of the total xanthones in the liver” value in “Xanthones in liver” is given as “approx. 85%”.

Take `COc1c(O)cc2oc3cc4c(c(O)c3c(=O)c2c1CC=C(C)C)C=CC(C)(C)O4` [9-Hydroxycalabaxanthone]: in data set [1], the “Tumor at 2 weeks, Free” value is 0.22 ± 0.09 ^a) µg/g and the “Tumor at 4 weeks, Free” value was 0.32 ± 0.11 ^a) µg/g. For the same compound, in “Xanthones in serum”, the “Identified in serum by HPLC-MS” value was “Low concentrations”.

Regarding `COc1c(O)cc2oc3cc(O)c(CC=C(C)C)c(O)c3c(=O)c2c1CC=C(C)C` [α-MG, α-mangostin], the “Share of tumor α-MG that is conjugated” value in data set [1] (2 weeks postinjection) came out at 60%. Moreover, in [1] (4 weeks postinjection), the “Free and conjugated α-MG concentration in tumor tissue” value is 3.6 ± 0.1; the “Share of tumor α-MG that is conjugated” value is listed as 52%. For the same compound, in [1], the “Tumor at 2 weeks, Free” value is on record as 0.51 ± 0.02 ^b) µg/g; the “Tumor at 2 weeks, Conjugates” value is on record as 0.76 ± 0.03 ^c) µg/g; the “Tumor at 4 weeks, Free” value is reported as 1.71 ± 0.06 ^a) µg/g; the “Tumor at 4 weeks, Conjugates” value is given as 1.87 ± 0.06 ^a) µg/g. Further, in the data set on BcL-2 [2] (setting [9]), the “Decrease of BcL-2 vs vehicle only” value was 27 ± 3%. For the same compound, the “Cellular content of BcL-2 less than control cultures” value with BcL-2 [2] (12 µmol/L, HT-29 cells) stood at 44 ± 4%. Further, the “Concentration of conjugated α-MG in serum” value in “Xanthones in serum” (mice with tumors for 2 weeks) was 1000 ± 100 ng/mL. Moreover, the “α-MG in serum, without enzyme treatment (free)” value in the data set “Xanthones in serum” (nontumor-bearing and tumor-bearing mice fed diet with α-MG for 5 weeks) is reported as 15 ± 1 ng/mL. Besides, in “Xanthones in serum” (nontumor-bearing mice, 4 weeks, glucuronidase/sulfatase treated), the “Concentration of total α-MG in serum” value was 1900 ± 300 ng/mL. Further, in [3], the Absorption entry was “extremely low”. For the same compound, the “Decrease of β-catenin vs vehicle only” value in the data set with β-catenin [4] (setting [9]) was 24 ± 2%. Further, the “Cellular content of β-catenin less than control cultures” value in the data set with β-catenin [4] (12 µmol/L, HT-29 cells) was determined as 39 ± 3%. The “β-catenin concentration in tumors” value in the data set on β-catenin [5] worked out at 11.2 ± 0.7 pg/mg protein. Further, the “BcL-2 concentration in tumors” value with BcL-2 [6] is recorded as 3.9 ± 0.5 pg/mg protein. In [7], the “Cmax of free α-MG in plasma” value was 3.1 µM. Further, in the data set with HT-29 cells (setting [10]), the “Tumor mass less than control diet” value came out at 27% and the “Tumor volume less than in mice fed the diet without α-MG” value is recorded as 41%. Moreover, in the data set with HT-29 cells (setting [11]), the “Tumor mass less than control diet” value is 41% and the “Tumor volume less than in mice fed the diet without α-MG” value turned out to be 36%. Further, in data set [8], the Body weight entry is given as “not significantly altered” and the Food intake result is reported as “not significantly altered”.
